Source: ChEMBL document CHEMBL4316593 (Eur J Med Chem, 2019)
Activity calls are given as the source filed them. The calls are words filed in the database; no cut-off is given here.

Experiments:
[1] = system: U-87 MG; assay: Cytotoxicity against human U87 cells assessed as reduction in cell proliferation at 100 uM measured after 48 hrs by trypan blue dye-based cell counting analysis; assay type: functional; details: U-87MG ATCC
Summary of the method: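 Trypan blue viability assay. U87 (MEM, 10% FBS) or LN229 (DMEM, 5% FBS) cells were treated for 48hrs. Screening used 100 μM; the dose-response used 100, 75, 50, 25 and 10 μM. Cells were pelleted at 1200 rpm and live/dead cells counted by automated counter. Mortality % was taken relative to the DMSO control, and IC₅₀ derived from the dose-response curve. Cisplatin served as positive control.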

[2] = system: U-87 MG; assay: Cell cycle arrest in human U87 cells assessed as change in MYC gene expression at cytotoxic IC50 measured after 48 hrs […] relative to control; assay type: functional, U-87MG ATCC
Summary of the method: (§1)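 U87 expression profiling. Cells incubated 48hrs at 37°C, 5% CO₂ with the IC₅₀ concentration, alongside a cisplatin and an untreated control, in triplicate. RNA was isolated by one common protocol and profiled. DEGs were called with DESeq2 (q < 0.05, fold change > 1.5) and expressed as fold change versus untreated.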

[3] = system: U-87 MG; assay: Cell cycle arrest in human U87 cells assessed as change in CDK7 gene expression at cytotoxic IC50 measured after 48 hrs […] relative to control; assay type: functional, U-87MG ATCC; summary of the method: as §1
[4] = system: U-87 MG; assay: Cell cycle arrest in human U87 cells assessed as change in CDK6 gene expression at cytotoxic IC50 measured after 48 hrs […] relative to control; assay type: functional, U-87MG ATCC; summary of the method: as §1
[5] = system: U-87 MG; assay: Induction of DNA damage in human U87 cells assessed as change in PCNA gene expression at cytotoxic IC50 measured after 48 hrs […] relative to control; assay type: functional, U-87MG ATCC; summary of the method: as §1
[6] = system: U-87 MG; assay: Induction of DNA damage in human U87 cells assessed as change in RPS27L gene expression at cytotoxic IC50 measured after 48 hrs […] relative to control; assay type: functional, U-87MG ATCC; summary of the method: as §1
[7] = system: U-87 MG; assay: Induction of DNA damage in human U87 cells assessed as change in E2F7 gene expression at cytotoxic IC50 measured after 48 hrs […] relative to control; assay type: functional, U-87MG ATCC; summary of the method: as §1
[8] = system: U-87 MG; assay: Induction of DNA damage in human U87 cells assessed as change in CDK1 gene expression at cytotoxic IC50 measured after 48 hrs […] relative to control; assay type: functional, U-87MG ATCC; summary of the method: as §1
[9] = system: U-87 MG; assay: Induction of DNA damage in human U87 cells assessed as change in PLK2 gene expression at cytotoxic IC50 measured after 48 hrs […] relative to control; assay type: functional, U-87MG ATCC; summary of the method: as §1
[10] = system: U-87 MG; assay: Induction of apoptosis in human U87 cells assessed as change in FAS gene expression at cytotoxic IC50 measured after 48 hrs […] relative to control; assay type: functional, U-87MG ATCC
Summary of the method: (§2)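 U87 cells grown in MEM with 10% FBS at 37°C, 5% CO2. Cells exposed to IC50 of test compound for 48 hrs, alongside untreated and cisplatin controls, each condition in triplicate. RNA isolated and profiled; differential expression called with DESeq2 (q-value < 0.05, fold change > 1.5), fold change versus untreated.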

[11] = system: U-87 MG; assay: Induction of apoptosis in human U87 cells assessed as change in GADD45A gene expression at cytotoxic IC50 measured after 48 hrs […] relative to control; assay type: functional, U-87MG ATCC; summary of the method: as §2
[12] = system: U-87 MG; assay: Induction of oxidative stress in human U87 cells assessed as increase in redox level at cytotoxic IC50 measured after 5 hrs by H2DCFDA dye based fluorescence assay relative to control; assay type: functional, U-87MG ATCC
Summary of the method: (§3)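 Cells grown overnight, exposed to IC50 for 5 hrs at 37°C with negative, positive (H2O2) and blank controls, plus solvent baseline. Pelleted, loaded with 2 µM H2DCFDA for 30 min at 37°C, washed, resuspended in warm medium, 20 min at room temperature. Fluorescence read at ex 485/em 535 nm.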

[13] = system: LN-229; assay: Induction of oxidative stress in human LN229 cells assessed as increase in redox level at cytotoxic IC50 measured after 5 hrs by H2DCFDA dye based fluorescence assay relative to control; assay type: functional, cell-based; summary of the method: as §3
[14] = Inhibition of RTK/PI3K/AKT/mTOR signaling in human U87 cells assessed as down regulation of NXF1 gene expression at cytotoxic IC50 measured after 48 hrs relative to control; assay type: cell-based; details: U-87MG ATCC
Summary of the method: (§4)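 Cells were exposed for 48hrs at 37°C in humidified 5% CO₂ to the compound at its previously determined IC₅₀, with Cisplatin at its IC₅₀ and an untreated negative control alongside. Each condition was run in triplicate. RNA was isolated from all samples by the same protocol. Genes were called differentially expressed by DESeq2 at q-value < 0.05 and fold change > 1.5.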

[15] = Inhibition of RTK/PI3K/AKT/mTOR signaling in human U87 cells assessed as down regulation of CHST3 gene expression at cytotoxic IC50 measured after 48 hrs relative to control; assay type: cell-based; details: U-87MG ATCC; summary of the method: as §2
[16] = Inhibition of RTK/PI3K/AKT/mTOR signaling in human U87 cells assessed as down regulation of ABCB8 gene expression at cytotoxic IC50 measured after 48 hrs relative to control; assay type: cell-based; details: U-87MG ATCC; summary of the method: as §2
[17] = Inhibition of RTK/PI3K/AKT/mTOR signaling in human U87 cells assessed as down regulation of SORT1 gene expression at cytotoxic IC50 measured after 48 hrs relative to control; assay type: cell-based; details: U-87MG ATCC; summary of the method: as §4
[18] = Inhibition of RTK/PI3K/AKT/mTOR signaling in human U87 cells assessed as down regulation of CDK5RAP2 gene expression at cytotoxic IC50 measured after 48 hrs relative to control; assay type: cell-based; details: U-87MG ATCC; summary of the method: as §2
[19] = Inhibition of RTK/PI3K/AKT/mTOR signaling in human U87 cells assessed as down regulation of ERCC3 gene expression at cytotoxic IC50 measured after 48 hrs relative to control; assay type: cell-based; details: U-87MG ATCC; summary of the method: as §2
[20] = Inhibition of RTK/PI3K/AKT/mTOR signaling in human U87 cells assessed as up regulation of ZNF395 gene expression at cytotoxic IC50 measured after 48 hrs relative to control; assay type: cell-based; details: U-87MG ATCC
[21] = Inhibition of RTK/PI3K/AKT/mTOR signaling in human U87 cells assessed as up regulation of TOX2 gene expression at cytotoxic IC50 measured after 48 hrs relative to control; assay type: cell-based; details: U-87MG ATCC
[22] = Inhibition of RTK/PI3K/AKT/mTOR signaling in human U87 cells assessed as up regulation of USH1 protein network component harmonin gene expression at cytotoxic IC50 measured after 48 hrs relative to control; assay type: cell-based; details: U-87MG ATCC
[23] = Inhibition of RTK/PI3K/AKT/mTOR signaling in human U87 cells assessed as up regulation of solute carrier family 12 member 9 gene expression at cytotoxic IC50 measured after 48 hrs relative to control; assay type: cell-based; details: U-87MG ATCC
[24] = Inhibition of RTK/PI3K/AKT/mTOR signaling in human U87 cells assessed as up regulation of neuron navigator 1 gene expression at cytotoxic IC50 measured after 48 hrs relative to control; assay type: cell-based
[25] = Inhibition of RTK/PI3K/AKT/mTOR signaling in human U87 cells assessed as up regulation of ubiquitin-fold modifier conjugating enzyme 1 gene expression at cytotoxic IC50 measured after 48 hrs relative to control; assay type: cell-based; details: U-87MG ATCC
[26] = Inhibition of RTK/PI3K/AKT/mTOR signaling in human U87 cells assessed as up regulation of TTYH3 gene expression at cytotoxic IC50 measured after 48 hrs relative to control; assay type: cell-based; details: U-87MG ATCC

SMILES: CC(=O)C(=NNc1ccccc1C#N)C(C)=O
- Activity [1]: Active
- fold change (FC) [2]: -1.478
- fold change (FC) [3]: -1.609
- fold change (FC) [4]: -1.311
- fold change (FC) [5]: 1.668
- fold change (FC) [6]: 2.121
- fold change (FC) [7]: 2.057
- fold change (FC) [8]: 1.569
- fold change (FC) [9]: 1.28
- log2FC [10]: 3.514
- log2FC [11]: -0.9679
- Activity [12]: 9.5%
- Activity [13]: inactive
- log2FC [14]: -1.44
- log2FC [15]: -1.06
- log2FC [16]: -0.871
- log2FC [17]: -0.801
- log2FC [18]: -0.519
- log2FC [19]: -0.491
- log2FC [20]: 1.89
- log2FC [21]: 1.66
- log2FC [22]: 1.03
- log2FC [23]: 0.907
- log2FC [24]: 0.879
- log2FC [25]: 0.669
- log2FC [26]: 0.524
